Results as given in ChEMBL document CHEMBL1932952, “Synthesis and biochemical analysis of 2,2,3,3,4,4,5,5,6,6,7,7-dodecafluoro-N-hydroxy-octanediamides as inhibitors of human histone deacetylases” (Bioorg Med Chem, 2012).

Assays:
[1] = molecular target: T1, Histone deacetylase-like amidohydrolase (Alcaligenes sp. (strain DSM 11172) (Bordetella sp. (strain FB188)), UniProt Q70I53); assay: Inhibition of Bordetella FB188 HDAH using Boc-L-Lys(acetyl)-MCA as substrate by fluorogenic enzymatic assay
T1 sequence (Q70I53 whole entry): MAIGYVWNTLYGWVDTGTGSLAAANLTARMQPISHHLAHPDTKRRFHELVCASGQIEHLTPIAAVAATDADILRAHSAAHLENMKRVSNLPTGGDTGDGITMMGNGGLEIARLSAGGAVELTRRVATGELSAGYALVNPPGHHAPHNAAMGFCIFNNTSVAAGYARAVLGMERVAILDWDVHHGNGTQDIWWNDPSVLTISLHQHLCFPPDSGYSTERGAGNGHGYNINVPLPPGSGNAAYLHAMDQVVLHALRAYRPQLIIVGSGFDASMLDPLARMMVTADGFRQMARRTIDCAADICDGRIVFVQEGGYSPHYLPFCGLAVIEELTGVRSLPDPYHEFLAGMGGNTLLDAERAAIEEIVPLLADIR

[2] = molecular target: Histone deacetylase 1 (Homo sapiens, UniProt Q13547); assay: Inhibition of recombinant human HDAC1 using Boc-L-Lys(acetyl)-MCA as substrate by fluorogenic enzymatic assay
[3] = molecular target: T2, Protein deacetylase HDAC6 (Homo sapiens, UniProt Q9UBN7); assay: Inhibition of recombinant human HDAC6 using Boc-L-Lys(acetyl)-MCA as substrate by fluorogenic enzymatic assay
T2 sequence (Q9UBN7 whole entry): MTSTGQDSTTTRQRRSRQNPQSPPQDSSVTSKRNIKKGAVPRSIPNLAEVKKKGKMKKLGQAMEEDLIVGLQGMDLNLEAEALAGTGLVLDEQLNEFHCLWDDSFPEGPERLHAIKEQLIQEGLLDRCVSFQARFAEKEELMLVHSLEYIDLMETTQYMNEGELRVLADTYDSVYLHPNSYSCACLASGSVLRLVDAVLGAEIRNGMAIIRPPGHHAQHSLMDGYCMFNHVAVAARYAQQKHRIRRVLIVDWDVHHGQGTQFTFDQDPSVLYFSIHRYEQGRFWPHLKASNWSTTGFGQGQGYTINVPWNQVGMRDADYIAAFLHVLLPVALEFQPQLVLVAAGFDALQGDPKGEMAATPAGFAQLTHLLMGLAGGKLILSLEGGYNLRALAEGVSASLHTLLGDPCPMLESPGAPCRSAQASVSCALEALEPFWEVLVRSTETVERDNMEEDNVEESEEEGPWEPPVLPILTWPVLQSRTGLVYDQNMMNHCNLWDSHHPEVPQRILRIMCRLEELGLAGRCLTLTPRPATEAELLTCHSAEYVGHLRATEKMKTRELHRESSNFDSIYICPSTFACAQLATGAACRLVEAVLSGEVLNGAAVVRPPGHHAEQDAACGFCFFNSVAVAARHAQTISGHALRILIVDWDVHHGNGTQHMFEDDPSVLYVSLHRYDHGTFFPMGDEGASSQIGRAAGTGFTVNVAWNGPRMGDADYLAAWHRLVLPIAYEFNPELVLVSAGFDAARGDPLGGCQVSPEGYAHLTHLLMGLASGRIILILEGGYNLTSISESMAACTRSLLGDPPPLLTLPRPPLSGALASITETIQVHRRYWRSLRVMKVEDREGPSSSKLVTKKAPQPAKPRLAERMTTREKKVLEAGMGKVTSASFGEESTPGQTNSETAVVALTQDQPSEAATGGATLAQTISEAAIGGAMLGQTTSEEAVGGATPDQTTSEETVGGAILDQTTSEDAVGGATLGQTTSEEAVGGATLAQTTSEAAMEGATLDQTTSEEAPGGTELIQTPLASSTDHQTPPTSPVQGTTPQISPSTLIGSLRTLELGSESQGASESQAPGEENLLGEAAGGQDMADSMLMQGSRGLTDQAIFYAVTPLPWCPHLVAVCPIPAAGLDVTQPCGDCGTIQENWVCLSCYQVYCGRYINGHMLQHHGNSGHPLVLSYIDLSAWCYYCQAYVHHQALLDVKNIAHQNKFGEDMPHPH

[4] = molecular target: T3, Histone deacetylase 7 (Homo sapiens, UniProt Q8WUI4); assay: Inhibition of recombinant human HDAC7 using Boc-L-Lys(trifluoroacetyl)-MCA as substrate by fluorogenic enzymatic assay
T3 sequence (Q8WUI4 whole entry): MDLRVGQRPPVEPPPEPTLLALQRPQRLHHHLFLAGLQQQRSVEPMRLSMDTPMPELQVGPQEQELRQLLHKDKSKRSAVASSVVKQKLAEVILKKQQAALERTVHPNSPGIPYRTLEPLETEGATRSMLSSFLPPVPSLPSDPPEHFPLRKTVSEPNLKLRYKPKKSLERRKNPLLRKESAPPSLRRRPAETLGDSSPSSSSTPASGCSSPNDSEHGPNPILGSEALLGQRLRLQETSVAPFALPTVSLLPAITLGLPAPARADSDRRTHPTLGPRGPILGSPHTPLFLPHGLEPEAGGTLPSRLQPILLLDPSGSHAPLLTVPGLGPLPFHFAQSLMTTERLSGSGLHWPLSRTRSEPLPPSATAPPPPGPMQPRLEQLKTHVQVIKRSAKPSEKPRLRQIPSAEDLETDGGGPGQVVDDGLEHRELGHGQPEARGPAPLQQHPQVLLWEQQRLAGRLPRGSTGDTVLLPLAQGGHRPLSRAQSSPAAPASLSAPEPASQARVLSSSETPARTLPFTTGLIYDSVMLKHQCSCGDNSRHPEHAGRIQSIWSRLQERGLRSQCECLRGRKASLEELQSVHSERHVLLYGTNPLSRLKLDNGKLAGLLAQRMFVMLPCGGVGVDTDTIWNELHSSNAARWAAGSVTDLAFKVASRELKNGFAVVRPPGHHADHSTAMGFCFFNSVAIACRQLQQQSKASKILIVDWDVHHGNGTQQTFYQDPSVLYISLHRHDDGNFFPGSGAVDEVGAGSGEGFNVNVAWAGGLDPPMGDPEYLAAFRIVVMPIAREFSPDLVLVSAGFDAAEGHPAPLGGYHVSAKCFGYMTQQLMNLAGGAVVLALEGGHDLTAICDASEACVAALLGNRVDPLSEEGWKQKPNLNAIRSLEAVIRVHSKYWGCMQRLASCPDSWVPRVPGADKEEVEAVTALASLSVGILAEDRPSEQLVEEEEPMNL

[5] = molecular target: T4, Histone deacetylase 8 (Homo sapiens, UniProt Q9BY41); assay: Inhibition of recombinant human HDAC8 using Boc-L-Lys(trifluoroacetyl)-MCA as substrate by fluorogenic enzymatic assay
T4 sequence (Q9BY41 whole entry): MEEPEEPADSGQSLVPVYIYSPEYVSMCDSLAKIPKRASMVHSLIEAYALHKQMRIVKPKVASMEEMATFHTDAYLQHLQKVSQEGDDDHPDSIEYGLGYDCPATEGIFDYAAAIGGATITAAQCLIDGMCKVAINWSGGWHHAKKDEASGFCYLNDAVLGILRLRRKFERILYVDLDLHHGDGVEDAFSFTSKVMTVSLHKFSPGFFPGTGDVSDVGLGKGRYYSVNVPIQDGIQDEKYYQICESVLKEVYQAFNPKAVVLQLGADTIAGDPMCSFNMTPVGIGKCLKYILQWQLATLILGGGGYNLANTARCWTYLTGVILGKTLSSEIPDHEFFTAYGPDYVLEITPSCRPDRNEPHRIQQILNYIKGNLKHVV

[6] = molecular target: T5, Histone deacetylase 7 (Homo sapiens) (UniProt Q8WUI4); assay: Ratio of SAHA Kd to compound Kd for recombinant human HDAC7
T5 sequence (whole entry): T3 sequence (Q8WUI4 whole entry)

[7] = molecular target: Histone deacetylase; assay: Inhibition of HDAC in human K562 cells using Boc-L-Lys(acetyl)-MCA as substrate by fluorogenic cellular assay; assay type: cell-based
Method in brief: (§1)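 K562 cells were grown in RPMI with 10% FCS, L-glutamine and gentamycin, then pelleted. Lysis in 50 mM Tris–HCl pH 8.5, 1 M NaCl, 1 mM MgCl₂, Triton X-100 (up to 5× pellet volume), 2 h at 37 °C. The diluted lysate replaces recombinant enzyme in the two-step fluorogenic trypsin-coupled assay with substrate at 20 µM final. Read-out is AMC fluorescence (ex 390, em 460 nm), giving IC50.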

[8] = molecular target: Histone deacetylase; assay: Inhibition of HDAC in human K562 cells using Boc-L-Lys(trifluoroacetyl)-MCA as substrate by fluorogenic cellular assay; assay type: cell-based; method in brief: as §1
[9] = molecular target: T6, Histone deacetylase 8 (Homo sapiens) (UniProt Q9BY41); assay: Ratio of SAHA Kd to compound Kd for recombinant human HDAC8
T6 sequence (whole entry): T4 sequence (Q9BY41 whole entry)

Histone deacetylase 1, sequence (Q13547 whole entry): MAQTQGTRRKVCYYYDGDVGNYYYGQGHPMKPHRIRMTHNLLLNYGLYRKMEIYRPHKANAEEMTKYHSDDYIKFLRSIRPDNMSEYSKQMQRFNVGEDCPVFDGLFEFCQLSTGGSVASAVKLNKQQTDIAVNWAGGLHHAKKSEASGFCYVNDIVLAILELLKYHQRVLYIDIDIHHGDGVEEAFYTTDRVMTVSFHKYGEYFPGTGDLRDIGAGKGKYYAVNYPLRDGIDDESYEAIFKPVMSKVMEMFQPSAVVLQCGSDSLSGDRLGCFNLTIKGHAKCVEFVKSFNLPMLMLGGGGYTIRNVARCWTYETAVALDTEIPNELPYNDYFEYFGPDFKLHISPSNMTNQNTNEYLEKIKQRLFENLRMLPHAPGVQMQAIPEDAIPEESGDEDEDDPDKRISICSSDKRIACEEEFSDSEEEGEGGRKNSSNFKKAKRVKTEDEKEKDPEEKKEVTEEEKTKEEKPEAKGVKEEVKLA

Compound: O=C(NO)C(F)(F)C(F)(F)C(F)(F)C(F)(F)C(F)(F)C(F)(F)C(=O)Nc1nc(-c2ccccc2)cs1
- Kd [1]: 2.2 µM
- Kd [2]: 2.6 µM
- Kd [3]: 5.4 µM
- Kd [4]: 1.4 µM
- Kd [5]: 1.5 µM
- Ratio [6]: 25
- IC50 [7]: 30 µM
- IC50 [8]: 14 µM
- Ratio [9]: 2

Compound: O=C(NO)C(F)(F)C(F)(F)C(F)(F)C(F)(F)C(F)(F)C(F)(F)C(=O)Nc1ccccc1
- Kd [1]: 0.54 µM
- Kd [2]: 29 µM
- Kd [3]: 11 µM
- Kd [4]: 11 µM
- Kd [5]: 17 µM
- Ratio [6]: 3
- IC50 [7]: > 50 µM
- IC50 [8]: 49 µM
